Test results taken from PMC11350598 (JACS Au, 2024).
Read-outs that look alike come from different tables or passages of the source. Marks after values point to notes of the source that are not given here.

Experiments:
[1] = system: wild-type (AF) A. ferrooxidans cells; experiment: Metal recovery from porphyry molybdenite processing concentrate; type: cell-based; conditions: for binding during reactions with process concentrate: data not shown; for efficiency of recovery: diluted acidic wastewater from molybdenite processing, pH 1.6
Outline: (§1)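 Wild-type *A. ferrooxidans* and strains engineered to (over)express wild-type (AFWP) or mutant (AFMP) ModA/WtpA oxyanion-binding protein (AFE_1498) were each reacted with diluted acidic wastewater from the washing and extraction steps of porphyry molybdenite processing. The wastewater held molybdenum and rhenium as major components, at pH 1.6. Mo and Re recovery efficiency after binding was compared with wild-type cells.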

AFMP cells = experiment: as above; type: cell-based, A. ferrooxidans; conditions: for binding during reactions with process concentrate: data not shown; for efficiency of recovery: diluted acidic wastewater from molybdenite processing
Outline: as §1

[2] = system: AFMP (engineered A. ferrooxidans expressing mutant ModA/WtpA); experiment: Metal binding by cells in synthetic metal solutions; type: cell-based; conditions: for binding capacity to other oxyanion metals: Figure S6
[3] = system: AFWP (engineered A. ferrooxidans overexpressing wild-type ModA/WtpA); experiment: as above; type: cell-based; conditions: for binding capacity to other oxyanion metals: Figure S6; for binding capacity / fold higher binding capacity compared to wild-type cells: pH 1.8
[4] = system: wild-type (AF) A. ferrooxidans cells; type: cell-based; conditions: for binding capacity: 1 mM mixed metal solution, pH 1.8
[5] = system: wild-type ModA/WtpA protein (AFE_1498); experiment: Metal binding in vitro by purified protein; set-up: species or system A. ferrooxidans; conditions: pH 1.8, 1:1 molar ratio
Outline: (§2)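 Purified polyHis-tagged protein (Ni-NTA resin, then size exclusion chromatography; about 35 kDa on SDS-PAGE). It was incubated 1 h at pH 1.8 with a solution of one oxyanion: molybdate, tungstate, chromate or perrhenate. Binding efficiency was taken after the incubation. Error bars are one standard deviation, and p < 0.05 versus wild-type protein for the same metal.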

mutant ModA/WtpA protein = experiment: Quenching of intrinsic tryptophan fluorescence, Langmuir isotherm fit; type: binding, A. ferrooxidans; conditions: pH 1.8; for Kd: read-out: dissociation constant, mutant protein
Outline: (§3)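 Purified polyHis-tagged protein (Ni-NTA resin, then size exclusion chromatography) at a fixed amount, titrated at pH 1.8 with varying initial concentrations of molybdate, tungstate, chromate or perrhenate. Significance was p < 0.05 versus wild-type protein for the same metal.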

[6] = molecular target: wild-type ModA/WtpA protein; experiment: as above; type: binding, A. ferrooxidans; conditions: read-out: dissociation constant, pH 1.8
Outline: as §3

[7] = cited from earlier work
[8] = system: mutant (G9C/A166C) ModA/WtpA protein; experiment: Metal binding in vitro by purified protein; set-up: species or system A. ferrooxidans; conditions: pH 1.8, 1:1 molar ratio
Outline: as §2

AFWP cells = experiment: Metal recovery from porphyry molybdenite processing concentrate; type: cell-based, A. ferrooxidans; conditions: pH 1.6; for efficiency of recovery: diluted acidic wastewater from molybdenite processing
Outline: as §1

[9] = 1 mM mixed metal solution, pH 1.8
[10] = 1 mM pure metal solution, pH 1.8
[11] = diluted process concentrate, pH 1.6

[As] [arsenic]
binding during reactions with process concentrate [1]: nonspecific binding | binding during reactions with process concentrate (AFMP cells): nonspecific binding

O=[As][O-].[Na+] [arsenite]
binding capacity to other oxyanion metals [2]: did not show significant binding capacity | binding capacity to other oxyanion metals [3]: did not show significant binding capacity | binding capacity to other oxyanion metals [4]: did not show significant binding capacity

[O]=[Cr](=[O])([O-])[O-] [chromate]
binding capacity [2, 9]: 0.07 fg/cell | binding capacity [2, 10]: 0.6 fg/cell | fold higher binding capacity compared to wild-type cells [2, 10]: 1.3 fold | binding capacity ([3]; 1 mM mixed metal solution): 0.06 fg/cell | binding capacity ([3]; 1 mM pure metal solution): 0.6 fg/cell | fold higher binding capacity compared to wild-type cells ([3]; 1 mM pure metal solution): 1.3 fold | binding efficiency (bound) [5]: nearly all | Kd (mutant ModA/WtpA protein): 0.48 ± 0.07 µM | Kd [6]: 0.5 ± 0.11 µM | binding capacity ([4]; wild-type AF): 0.03 fg/cell | pKa ([7]; ref [4],[47]): 6.5 | binding efficiency (bound) [8]: nearly all

[Fe+2] [iron]
binding capacity [2, 9]: 0.04 fg/cell | binding capacity ([3]; 1 mM mixed metal solution): 0.04 fg/cell | binding efficiency (bound) [5]: 1.7 ± 0.3% | binding capacity ([4]; wild-type AF): 0.04 fg/cell | binding efficiency (bound) [8]: 1.3 ± 0.5%

[O]=[Mo](=[O])([O-])[O-] [molybdate]
binding capacity [2, 9]: 8.4 fg/cell | binding capacity [2, 10]: 18 fg/cell | fold higher binding capacity compared to wild-type cells [2, 10]: 1.4 fold | efficiency of recovery [1]: 6.0 ± 0.1% | binding capacity ([3]; 1 mM mixed metal solution): 5.9 fg/cell | binding capacity ([3]; 1 mM pure metal solution): 18 fg/cell | fold higher binding capacity compared to wild-type cells ([3]; 1 mM pure metal solution): 1.4 fold | binding efficiency (bound) [5]: nearly all | efficiency of recovery (AFMP cells; pH 1.6): 12 ± 1% | fold more recovered compared to wild-type AF cells (AFMP cells; [11]): 2 fold | fold lower Kd (higher affinity) of mutant protein than wild-type protein (mutant ModA/WtpA protein): 2 fold | Kd (mutant ModA/WtpA protein): 0.15 ± 0.01 µM | Kd [6]: 0.32 ± 0.03 µM | binding capacity ([4]; wild-type AF): 3.6 fg/cell | pKa ([7]; ref [4],[47]): 3.8 | efficiency of recovery (AFWP cells): 12 ± 1% | fold more recovered compared to wild-type AF cells (AFWP cells; diluted process concentrate): 2 fold | binding efficiency (bound) [8]: nearly all

[O]=[Re](=[O])(=[O])[O-] [perrhenate]
fold higher binding capacity than wild-type AF and AFWP cells [2, 9]: 2.7 fold | binding capacity [2, 10]: 1.3 fg/cell | fold higher binding capacity compared to AFWP cells [2, 10]: 2 fold | fold higher binding capacity compared to wild-type cells [2, 10]: 5 fold | efficiency of recovery [1]: 1.7 ± 0.1% | binding efficiency (bound) [5]: 1.4% | efficiency of recovery (AFMP cells; pH 1.6): 5.7 ± 0.1%*^,** | fold more recovered than wild-type and AFWP cells (AFMP cells; [11]): 3 fold | fold lower Kd (higher affinity) of mutant protein than wild-type protein (mutant ModA/WtpA protein): 6 fold | Kd (mutant ModA/WtpA protein): 0.16 ± 0.03 µM | Kd [6]: 1 ± 0.1 µM | pKa ([7]; ref [47]): −1.25 | efficiency of recovery (AFWP cells): 1.9 ± 0.2%*^,** | binding efficiency (bound) [8]: 93%

[Se] [selenium]
binding during reactions with process concentrate [1]: nonspecific binding | binding during reactions with process concentrate (AFMP cells): nonspecific binding

[O]=[W](=[O])([O-])[O-] [tungstate]
binding capacity [2, 9]: 0.04 fg/cell | binding capacity [2, 10]: 0.24 fg/cell | fold higher binding capacity compared to wild-type cells [2, 10]: 2 fold | binding capacity ([3]; 1 mM mixed metal solution): 0.02 fg/cell | binding capacity ([3]; 1 mM pure metal solution): 0.23 fg/cell | fold higher binding capacity compared to wild-type cells ([3]; 1 mM pure metal solution): 2 fold | binding efficiency (bound) [5]: nearly all | Kd (mutant ModA/WtpA protein): 0.36 ± 0.06 µM | Kd [6]: 0.49 ± 0.11 µM | pKa ([7]; ref [4],[47]): 6.7 | binding efficiency (bound) [8]: nearly all

phosphate
binding capacity to other oxyanion metals [2]: did not show significant binding capacity | binding capacity to other oxyanion metals [3]: did not show significant binding capacity | binding capacity to other oxyanion metals ([4]; wild-type AF, Figure S6): did not show significant binding capacity
